Experimental data from different studies.
Cell line: K562
Observed: cell growth or viability

C=CC(C)(C)c1[nH]cnc1/C=C1/NC(=O)[C@H](C(C)C)NC1=O — IC50 (MTT): 1.77 µM
O=c1cc(OCc2cc(-c3ccc(C(F)(F)F)cc3)no2)c2ccccc2o1 — IC50 (MTS; 72 h): > 100 µM
CN1CCC(NC2CCc3[nH]c4c(C(N)=O)ccc(-c5ccccc5Cl)c4c3C2)CC1 (centres unmarked) — IC50 (96 h): 0.0214 µM
CC(C)=CCc1ncc(/C=C2\NC(=O)[C@H](C(C)C)NC2=O)[nH]1 — IC50 (MTT): > 15 µM
c1ccc(-c2cc(CNc3cccc4cccnc34)on2)nc1 — IC50 (MTS; 72 h): 79.7 µM
O=C(NO)c1ccc(Cn2cnc3c(Nc4ccc(Cl)cc4)ncnc32)cc1 — IC50 (MTT; 72 h): 13.8 µM
N/C(=N\O)c1ccc(-c2cc(CNc3cccc4cccnc34)on2)cc1 — IC50 (MTS; 72 h): 86.6 µM
O=C(NO)c1ccc(Cn2cnc3c(Nc4ccc(F)c(Cl)c4)ncnc32)cc1 — IC50 (MTT; 72 h): 7.35 µM
COc1cccc2c1C(=O)c1c(O)c3c(c(O)c1C2=O)C[C@@](O)(C(=O)CO)C[C@@H]3O[C@H]1C[C@H](N)[C@H](O)[C@H](C)O1 — IC50: 0.13 µM
COc1ccc(Nc2ncnc3c2ncn3Cc2ccc(C(=O)NO)cc2)cc1 — IC50 (MTT; 72 h): 3.7 µM
Cc1sc2c(c1C)C(c1ccc(Cl)cc1)=N[C@@H](CC(=O)NCCCCNC(=O)COc1cccc3c1C(=O)N(C1CCC(=O)NC1=O)C3=O)c1nnc(C)n1-2 (some centres unmarked) — IC50 (CCK-8; 72 h): 0.73 µM
